Activity calls are given as the source filed them. The calls are words filed in the database; no cut-off is given here.
Columns and labels:
Aromatase [1] = biological target: T1, Aromatase (Homo sapiens, UniProt P11511); experiment: Inhibition of CYP19 in human H295R cells using [1beta-3H(N)]-androst-4-ene-3,17-dione at 10 uM after 24 hrs by tritiated water release assay; assay type: cell-based
T1 sequence (P11511 whole entry): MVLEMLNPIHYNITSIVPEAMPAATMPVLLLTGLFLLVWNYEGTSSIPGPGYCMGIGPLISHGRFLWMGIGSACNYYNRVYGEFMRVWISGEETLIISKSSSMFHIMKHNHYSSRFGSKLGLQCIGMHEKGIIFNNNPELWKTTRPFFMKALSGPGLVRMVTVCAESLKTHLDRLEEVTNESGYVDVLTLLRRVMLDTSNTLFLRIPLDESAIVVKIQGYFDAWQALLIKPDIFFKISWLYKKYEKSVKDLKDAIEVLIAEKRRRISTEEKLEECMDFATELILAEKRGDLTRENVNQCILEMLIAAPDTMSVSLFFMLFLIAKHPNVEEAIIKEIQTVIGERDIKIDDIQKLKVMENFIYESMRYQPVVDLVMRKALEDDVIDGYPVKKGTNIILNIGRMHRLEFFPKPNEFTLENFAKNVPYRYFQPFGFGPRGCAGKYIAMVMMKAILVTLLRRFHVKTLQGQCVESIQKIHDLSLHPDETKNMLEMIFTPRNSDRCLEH
Method in brief: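 Cells were then incubated 2 h with 0.5 µM [1β-3H(N)]-androst-4-ene-3,17-dione. Read-out is tritiated water release, expressed as % of untreated cells. Means ± SEM of two independent experiments, each in triplicate.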

Aromatase [2] = biological target: T1, Aromatase; experiment: Inhibition of aromatase (unknown origin) using 7-methoxy-4-trifluoromethylcoumarin as substrate after 30 mins by fluorimetric analysis
Method in brief: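 Recombinant CYP19 from a high-throughput screening kit, with 7-methoxy-4-trifluoromethylcoumarin as substrate. Enzyme/substrate mix was then added for 30 min at 37 °C before stop reagent. Fluorescence read at λex 410 / λem 530 nm. IC50 given as mean ± SEM of three independent experiments run in duplicate.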

HeLa [3] = experiment: Cell cycle arrest in non-estrogen-sensitive human HeLa cells assessed as decrease of accumulation at G1 and S phase at 6 to 50 uM after 24 hrs using propidium iodide staining by flow cytometry; assay type: functional, cell-based
MCF7 [4] = experiment: Cell cycle arrest in estrogen-sensitive human MCF7 cells assessed as decrease of accumulation at G1 and S phase at 6 to 50 uM after 24 hrs using propidium iodide staining by flow cytometry; assay type: functional, cell-based
HeLa [5] = experiment: Cell cycle arrest in non-estrogen-sensitive human HeLa cells assessed as increase of accumulation at G2/M phase at 6 to 50 uM after 24 hrs using propidium iodide staining by flow cytometry; assay type: functional, cell-based
MCF7 [6] = experiment: Cell cycle arrest in estrogen-sensitive human MCF7 cells assessed as increase of accumulation at G2/M phase at 6 to 50 uM after 24 hrs using propidium iodide staining by flow cytometry; assay type: functional, cell-based
NCI-H295R = experiment: Growth inhibition of estrogen-sensitive human NCI-H295R cells after 72 hrs by MTT assay; assay type: functional
Method in brief: (§1)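 Cells were seeded at 8x10^3 per well and left 18 h at 37 °C, 5% CO2, then exposed 72 h to compound at several concentrations from 10 mM DMSO stocks (final DMSO ≤0.25%). Jurkat, RS4;11 and SEM were grown in RPMI-1640; H295R in DMEM-F12 with 2% FBS plus insulin-transferrin-selenium. Viability read by MTT.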

OVCAR-3 = experiment: Growth inhibition of estrogen-sensitive human OVCAR3 cells after 72 hrs by MTT assay; assay type: functional; details: OVCAR-3, 72 h; method in brief: as §1
IGROV-1 = experiment: Growth inhibition of estrogen-sensitive human IGROV1 cells after 72 hrs by MTT assay; assay type: functional; details: IGROV-1, 72 h; method in brief: as §1
HT-29 = experiment: Growth inhibition of non-estrogen-sensitive human HT-29 cells after 72 hrs by MTT assay; assay type: functional; details: HT-29, 72 h; method in brief: as §1
MCF7 [7] = experiment: Growth inhibition of estrogen-sensitive human MCF7 cells after 72 hrs by MTT assay; assay type: functional; details: MCF7, 72 h; method in brief: as §1
HeLa [8] = experiment: Growth inhibition of non-estrogen-sensitive human HeLa cells after 72 hrs by MTT assay; assay type: functional; method in brief: as §1
Jurkat = experiment: Growth inhibition of non-estrogen-sensitive human Jurkat cells after 72 hrs by MTT assay; assay type: functional; method in brief: as §1
[9] = Growth inhibition of non-estrogen-sensitive human SEM cells after 72 hrs by MTT assay; assay type: functional; method in brief: as §1
[10] = Growth inhibition of non-estrogen-sensitive human RS4:11 cells after 72 hrs by MTT assay; assay type: functional; details: RS4-11, 72 h; method in brief: as §1
[11] = biological target: T2, Steroid 17-alpha-hydroxylase/17,20 lyase (Homo sapiens, UniProt P05093); experiment: Inhibition of human CYP17 expressed in Escherichia coli using progesterone as substrate NADPH as cofactor
T2 sequence (P05093 whole entry): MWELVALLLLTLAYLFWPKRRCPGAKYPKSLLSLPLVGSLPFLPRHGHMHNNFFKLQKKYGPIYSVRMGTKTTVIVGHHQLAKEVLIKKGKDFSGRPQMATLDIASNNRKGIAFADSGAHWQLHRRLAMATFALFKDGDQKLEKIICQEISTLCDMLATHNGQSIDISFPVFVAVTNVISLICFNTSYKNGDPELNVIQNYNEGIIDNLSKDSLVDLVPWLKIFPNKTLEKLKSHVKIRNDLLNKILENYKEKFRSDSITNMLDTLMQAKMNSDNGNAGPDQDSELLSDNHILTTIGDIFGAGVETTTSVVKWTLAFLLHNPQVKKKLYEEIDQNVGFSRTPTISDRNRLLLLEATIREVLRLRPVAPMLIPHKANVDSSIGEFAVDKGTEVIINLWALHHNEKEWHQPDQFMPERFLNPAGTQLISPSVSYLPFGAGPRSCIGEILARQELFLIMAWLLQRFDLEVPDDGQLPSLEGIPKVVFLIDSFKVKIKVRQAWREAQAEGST
Method in brief: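 Cell-free assay using the 50000g sediment of E. coli coexpressing human CYP17 and cytochrome P450 reductase, with progesterone substrate and NADPH cofactor. IC50 given as mean ± SEM of three independent experiments run in duplicate.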

[12] = biological target: T3, Cytochrome P450 11B1, mitochondrial (Homo sapiens, UniProt P15538); experiment: Inhibition of human CYP11B1 using [1,2-3H]-11-deoxycorticosterone as substrate
T3 sequence (P15538 whole entry): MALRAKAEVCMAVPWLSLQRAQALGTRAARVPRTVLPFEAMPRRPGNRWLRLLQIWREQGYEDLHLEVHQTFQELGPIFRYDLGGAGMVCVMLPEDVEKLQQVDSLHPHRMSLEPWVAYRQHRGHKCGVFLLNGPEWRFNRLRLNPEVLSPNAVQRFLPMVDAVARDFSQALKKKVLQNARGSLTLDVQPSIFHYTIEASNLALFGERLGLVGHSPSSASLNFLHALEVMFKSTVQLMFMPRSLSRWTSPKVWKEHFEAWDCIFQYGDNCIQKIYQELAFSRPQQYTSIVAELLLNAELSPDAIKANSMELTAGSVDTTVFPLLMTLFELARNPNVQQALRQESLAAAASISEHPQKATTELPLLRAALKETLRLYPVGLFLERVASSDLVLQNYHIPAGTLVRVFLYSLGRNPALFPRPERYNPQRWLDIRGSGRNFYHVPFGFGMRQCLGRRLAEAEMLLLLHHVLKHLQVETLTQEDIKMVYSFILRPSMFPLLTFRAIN
Method in brief: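 Hamster fibroblast V79MZh cells expressing human CYP11B1 were incubated with [1,2-3H]-11-deoxycorticosterone substrate and inhibitor at several concentrations. IC50 given as mean ± SEM of three independent experiments run in duplicate.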

Aromatase [13] = biological target: T1, Aromatase; experiment: Inhibition of aromatase in human H295R cells using [1beta-3H(N)]-androst-4-ene-3,17-dione as substrate assessed as residual activity at 10 uM after 24 hrs by tritiated water release assay
Aromatase [14] = biological target: T1, Aromatase; experiment: Inhibition of aromatase (unknown origin) using 7-methoxy-4-trifluoromethylcoumarin as substrate at 10 uM after 30 mins by fluorimetric analysis; details: 0.5 h
Aromatase [15] = biological target: T1, Aromatase; experiment: Activation of aromatase in human H295R cells using [1beta-3H(N)]-androst-4-ene-3,17-dione as substrate at 0.1 uM after 24 hrs by tritiated water release assay
Aromatase [16] = biological target: T1, Aromatase; experiment: Inhibition of aromatase in human H295R cells using [1beta-3H(N)]-androst-4-ene-3,17-dione as substrate assessed as residual activity at 1 uM after 24 hrs by tritiated water release assay
Aromatase [17] = biological target: T1, Aromatase; experiment: Inhibition of aromatase in human H295R cells using [1beta-3H(N)]-androst-4-ene-3,17-dione as substrate at 10 uM after 24 hrs by tritiated water release assay
HeLa [18] = experiment: Cell cycle arrest in non-estrogen-sensitive human HeLa cells at 6 to 50 uM after 24 hrs using propidium iodide staining by flow cytometry; assay type: functional, cell-based
MCF7 [19] = experiment: Cell cycle arrest in estrogen-sensitive human MCF7 cells assessed as decrease of accumulation at S phase at 6 to 50 uM after 24 hrs using propidium iodide staining by flow cytometry; assay type: functional, cell-based
MCF7 [20] = experiment: Cell cycle arrest in estrogen-sensitive human MCF7 cells assessed as increase of accumulation at G1 phase after 24 hrs using propidium iodide staining by flow cytometry; assay type: functional, cell-based

inhibition (INH) (Aromatase [1]) | IC50 (Aromatase [2]) [µM] | GI50 (NCI-H295R) [µM] | GI50 (OVCAR-3) [µM] | GI50 (HT-29) [µM] | GI50 (MCF7 [7]) [µM] | GI50 (HeLa [8]) [µM] | GI50 (Jurkat) [µM] | Compound | GI50 (IGROV-1) [µM] | GI50 [9] [µM] | GI50 [10] [µM] | further results
Not Active | 1.47 |  |  |  |  |  |  | CCn1ccc2c3c(C(=O)O)cc(-c4ccccc4)nc3ccc21 |  |  |  | 
Not Active | > 10 |  |  |  |  |  |  | CCn1ccc2c3nc(-c4ccccc4)cc(CO)c3ccc21 |  |  |  | 
 | 0.0133 | 75.3 | 13.6 | 29.5 | 23 | 59.8 | 65.8 | CCn1ccc2c3c(Cn4cncn4)cc(-c4ccccc4)nc3ccc21 | 54.3 | 5.5 | 2.7 | Activity (HeLa [3]): Active; Activity (MCF7 [4]): Active; Activity (HeLa [5]): Active; Activity (MCF7 [6]): Active; IC50 [11]: > 5 µM; IC50 [12]: 1.48 µM; activity at 10 µM (Aromatase [13]): 50.9%
 | 0.0053 | 19 | 17.5 | 6.5 | 3.8 | 19.5 | 16.7 | CCn1ccc2c3nc(-c4ccccc4)cc(Cn4ccnc4)c3ccc21 | 18.9 | 31.2 | 19.2 | inhibition (INH) (Aromatase [14]): Active; IC50 [11]: 0.48 µM; IC50 [12]: 0.25 µM; Activity (Aromatase [15]): Active
Not Active | > 10 |  |  |  |  |  |  | COc1ccc(-c2cc(C(=O)O)c3ccc4[nH]ccc4c3n2)cc1 |  |  |  | activity at 1 µM (Aromatase [16]): 10.6%
Not Active | 0.454 | 46.2 | > 100 | > 100 | > 100 | 67.9 | 73.8 | COc1ccc(-c2cc(Cn3ccnc3)c3ccc4[nH]ccc4c3n2)cc1 | > 100 | 25.5 | 23.3 | inhibition (INH) (Aromatase [14]): Not Active; IC50 [11]: 0.55 µM; IC50 [12]: 0.96 µM
 | 2.11 |  |  |  |  |  |  | OCc1cc(-c2ccccc2)nc2c1ccc1[nH]ccc12 |  |  |  | inhibition at 10 µM (Aromatase [17]): 40%
Not Active | 4.15 |  |  |  | 5.7 |  |  | Cc1cc(CO)c2ccc3[nH]ccc3c2n1 |  | 16.2 |  | 
Not Active | > 10 |  |  |  |  |  |  | CCOC(=O)c1cc(C)nc2c1ccc1[nH]ccc12 |  |  |  | 
Not Active | 0.0114 | 36.5 | 16.9 | 13.5 | 23.3 | 21.2 | 27 | c1ccc(-c2cc(Cn3ccnc3)c3ccc4[nH]ccc4c3n2)cc1 | 23.6 | 17 | 29.6 | Activity (HeLa [18]): inactive; Activity (MCF7 [19]): Active; Activity (MCF7 [20]): Dose-dependent effect; IC50 [11]: 0.919 µM; IC50 [12]: 0.23 µM; Activity (Aromatase [15]): Active
Active | > 10 |  |  | 17.2 |  |  |  | CCOC(=O)c1cc(-c2ccccc2)nc2c1ccc1[nH]ccc12 |  |  |  | 
 | > 10 |  |  |  |  |  |  | CCn1ccc2c3c(CO)cc(-c4ccccc4)nc3ccc21 |  | 13.4 |  | inhibition at 10 µM (Aromatase [17]): 90%
Not Active | > 10 |  |  |  |  |  |  | Cc1cc(C(=O)O)c2ccc3[nH]ccc3c2n1 |  |  |  | Activity (Aromatase [15]): Active
Active | > 10 |  |  | 1.9 |  |  |  | CCOC(=O)c1cc(-c2ccc(OC)cc2)nc2c1ccc1[nH]ccc12 |  |  |  | 
Not Active | > 10 |  |  |  |  |  |  | CCOC(=O)c1cc(-c2ccccc2)nc2ccc3c(ccn3CC)c12 |  |  |  | 
Not Active | > 10 |  |  | 4.3 | 18.5 |  |  | CCOC(=O)c1cc(-c2ccccc2)nc2c1ccc1c2ccn1CC |  | 13 |  | 
Not Active | > 10 | > 100 | 50.6 | > 100 | > 100 | > 100 | 39.5 | COc1ccc(-c2cc(Cn3cncn3)c3ccc4[nH]ccc4c3n2)cc1 | 82 | 28.4 | 43.8 | IC50 [11]: > 5 µM; IC50 [12]: > 5 µM; Activity (Aromatase [15]): Active
 | 0.59 | 0.7 | 0.39 | 17.7 | 0.81 | 38.4 | 21.2 | COc1cccc(-c2cc(=O)c3ccc4[nH]ccc4c3[nH]2)c1 | 0.92 | 35 | 25 | 
